In ChEMBL document CHEMBL1157379, “Transcriptional response of Candida parapsilosis following exposure to farnesol” (2007):
Activity calls are given as the source filed them. The rule behind the calls is not given here.

Legend:
Candida parapsilosis [1] = experiment: Increase in KRE30 gene expression in Candida parapsilosis CLIB214 at 50 uM after 2 hrs by microarray based transcriptional profiling relative to control; assay type: functional
How it was run: (§1)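 Strain grown overnight in YPD at 30°C, diluted to A600 0.2 in YPD at 30°C; farnesol (40 mM methanol stock) added at 4 h (A600 0.8), final 50 μM; methanol-only control. Cells collected 2 h later for RNA. Labelled cDNA from 25 μg total RNA (Cy3/Cy5-dCTP) hybridized to 68-mer oligo arrays at 42°C ~16 h; six individual comparisons analysed statistically.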

Candida parapsilosis [2] = experiment: Increase in ELF1 gene expression in Candida parapsilosis CLIB214 at 50 uM after 2 hrs by microarray based transcriptional profiling relative to control; assay type: functional; how it was run: as §1
Candida parapsilosis [3] = experiment: Increase in KEX2 gene expression in Candida parapsilosis CLIB214 at 50 uM after 2 hrs by microarray based transcriptional profiling relative to control; assay type: functional; how it was run: as §1
Candida parapsilosis [4] = experiment: Increase in CGD gene ortholog accession number orf19.6080 expression in Candida parapsilosis CLIB214 at 50 uM after 2 hrs by microarray based transcriptional profiling relative to control; assay type: functional
How it was run: (§2)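 Strain CLIB214 grown overnight in YPD at 30°C, diluted to A600 0.2 in fresh YPD at 30°C. After 4 h (A600 0.8), farnesol (40 mM methanol stock) added to 50 μM final, or an equal methanol volume as control; cells harvested 2 h later. RNA was accepted only with a 28S/18S ratio of 1.6–2.2. Cy3/Cy5-dCTP-labelled cDNA was made from 25 μg total RNA. Hybridisation was to duplicate-spotted 68-mer oligo arrays (3,849 genes) at 42°C for about 16 h. Six individual comparisons.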

Candida parapsilosis [5] = experiment: Decrease in CGD gene ortholog accession number orf19.2892 expression in Candida parapsilosis CLIB214 at 50 uM after 2 hrs by microarray based transcriptional profiling relative to control; assay type: functional
How it was run: (§3)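 Cells in YPD at 30°C treated with 50 μM farnesol at 4 h, with a methanol control. RNA harvested 2 h later and kept only if 28S/18S ratio was 1.6–2.2 with no degradation. 25 μg total RNA oligo-dT primed and labeled with Cy3/Cy5-dCTP. Labeled cDNA hybridized about 16 h at 42°C to duplicate-spotted 68-mer oligo arrays. Six individual comparisons analyzed statistically.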

Candida parapsilosis [6] = experiment: Antifungal activity against Candida parapsilosis CLIB214 assessed as growth inhibition at 50 uM added after 8 hrs of bacterial growth measured after 2 hrs; assay type: functional; conditions: Lodderomyces parapsilosis
How it was run: (§4)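 Overnight YPD culture at 30°C diluted to A600 0.2 in YPD. Farnesol added to 50 μM final at 2, 4, 6 or 8 h of growth (A600 about 0.8 at 4 h, 2.3 at 6 h, 6 at 8 h). Growth compared with methanol controls by A600 or cell counts.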

Candida parapsilosis [7] = experiment: Increase in CGD gene ortholog accession number orf19.3501 expression in Candida parapsilosis CLIB214 at 50 uM after 2 hrs by microarray based transcriptional profiling relative to control; assay type: functional; how it was run: as §2
Candida parapsilosis [8] = experiment: Decrease in CGD gene ortholog accession number orf19.1728 expression in Candida parapsilosis CLIB214 at 50 uM after 2 hrs by microarray based transcriptional profiling relative to control; assay type: functional; how it was run: as §3
Candida parapsilosis [9] = experiment: Antifungal activity against Candida parapsilosis CLIB214 assessed as growth inhibition at 50 uM added after 4 hrs of bacterial growth measured after 4 hrs; assay type: functional; conditions: Lodderomyces parapsilosis, CLIB214, 4 h; how it was run: as §4
Candida parapsilosis [10] = experiment: Decrease in CGD gene ortholog accession number orf19.5877 expression in Candida parapsilosis CLIB214 at 50 uM after 2 hrs by microarray based transcriptional profiling relative to control; assay type: functional; how it was run: as §3
Candida parapsilosis [11] = experiment: Increase in GenBank accession number NP_943645.1 expression in Candida parapsilosis CLIB214 at 50 uM after 2 hrs by microarray based transcriptional profiling relative to control; assay type: functional; how it was run: as §1
Candida parapsilosis [12] = experiment: Decrease in CGD gene ortholog accession number orf19.7325 expression in Candida parapsilosis CLIB214 at 50 uM after 2 hrs by microarray based transcriptional profiling relative to control; assay type: functional; how it was run: as §2
Candida parapsilosis [13] = experiment: Antifungal activity against Candida parapsilosis CLIB214 assessed as induction of cell death at 50 uM added 4 hrs after […] growth after 2 hrs by propidium iodide staining method; assay type: functional
How it was run: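 After 2 h exposure to 50 μM farnesol (methanol stock; methanol-only control), cells were washed twice in PBS and stained with propidium iodide at 10 μg ml−1 in PBS for 5 min. Dead-cell percentage was scored by fluorescence microscopy (Texas Red filter), counting at least 150 cells in each of three independent experiments.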

Candida parapsilosis [14] = experiment: Decrease in CGD gene ortholog accession number orf19.5022 expression in Candida parapsilosis CLIB214 at 50 uM after 2 hrs by microarray based transcriptional profiling relative to control; assay type: functional; how it was run: as §3
Candida parapsilosis [15] = experiment: Decrease in ARG11 gene expression in Candida parapsilosis CLIB214 at 50 uM after 2 hrs by microarray based transcriptional profiling relative to control; assay type: functional; how it was run: as §3
Candida parapsilosis [16] = experiment: Decrease in CGD gene ortholog accession number orf19.4947 expression in Candida parapsilosis CLIB214 at 50 uM after 2 hrs by microarray based transcriptional profiling relative to control; assay type: functional; how it was run: as §3
Candida parapsilosis [17] = experiment: Cell cycle arrest in Candida parapsilosis CLIB214 assessed as accumulation at S phase at 50 uM added 4 hrs after […] growth; assay type: functional, organism-based
How it was run: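 YPD culture diluted to A600 0.2 at 30°C. Farnesol added to 50 μM after 4 h. Budding cells scored by microscopy: unbudded as G1, small budded as S, large budded as G2/M. Compared with methanol controls.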

Candida parapsilosis [18] = experiment: Effect on membrane lipid localization in ERG9 gene expression in Candida parapsilosis CLIB214 assessed as growing bud tip staining at 50 uM after 1 hr by filipin staining; assay type: functional
How it was run: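 Cultures grown overnight in YPD at 30°C, diluted to A600 0.2, and given farnesol to 50 μM final (methanol for controls) after 4 h of growth. Cells collected 1 h later, PBS-washed, and stained 10 min at room temperature with 100 μg ml−1 filipin in water. Scored by fluorescence microscopy (excitation 360–370 nm, emission 420–460 nm) as bud-tip versus uniform sterol staining.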

Candida parapsilosis [19] = experiment: Increase in CGD gene ortholog accession number orf19.7353 expression in Candida parapsilosis CLIB214 at 50 uM after 2 hrs by microarray based transcriptional profiling relative to control; assay type: functional; how it was run: as §2
Candida parapsilosis [20] = experiment: Antifungal activity against Candida parapsilosis CLIB214 assessed as growth inhibition in presence of 10% fetal calf serum at 30 degC; assay type: functional, organism-based
How it was run: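 YPD cultures started at A600 0.2, supplemented with 10% (vol/vol) fetal calf serum, and grown at 30°C or 37°C. Farnesol added with the serum. Growth monitored by A600 or cell counting.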

Candida parapsilosis [21] = experiment: Antifungal activity against Candida parapsilosis CLIB214 assessed as reduction of biofilm formation at 100 uM added 4 hrs after […] growth by crystal violet assay; assay type: functional; set-up: scale not given: the % may be the effect or the level left
How it was run: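 Cells grown overnight in YNB, diluted to A600 1, and left to adhere 2 h at 37°C. Nonadherent cells washed off with PBS, then fresh YNB added and plates incubated 24 h at 37°C. Biofilms stained with 0.1% crystal violet for 15 min at 30°C, destained 4 h in 33% acetic acid, and read at A570.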

CC(C)=CCC/C(C)=C/CC/C(C)=C/CO [FARNESOL]
fold change (FC) (Candida parapsilosis [1]): 2.24 | fold change (FC) (Candida parapsilosis [2]): 2.16 | fold change (FC) (Candida parapsilosis [3]): 1.57 | fold change (FC) (Candida parapsilosis [4]): 1.52 | fold change (FC) (Candida parapsilosis [5]): 1.69 | inhibition at 50 µM (Candida parapsilosis [6]): 9.5% | fold change (FC) (Candida parapsilosis [7]): 1.63 | fold change (FC) (Candida parapsilosis [8]): 1.59 | inhibition at 50 µM (Candida parapsilosis [9]): 83% | fold change (FC) (Candida parapsilosis [10]): 3.22 | fold change (FC) (Candida parapsilosis [11]): 2.05 | fold change (FC) (Candida parapsilosis [12]): 1.67 | Activity (Candida parapsilosis [13]): 20% | fold change (FC) (Candida parapsilosis [14]): 1.85 | fold change (FC) (Candida parapsilosis [15]): 1.56 | fold change (FC) (Candida parapsilosis [16]): 1.58 | Activity (Candida parapsilosis [17]): Active | Activity (Candida parapsilosis [18]): 18% | fold change (FC) (Candida parapsilosis [19]): 2.14 | Activity (Candida parapsilosis [20]): inactive | Activity (Candida parapsilosis [21]): 30%
